Assay results gathered from unrelated publications.
Protocols differ between the studies behind these lines.

CC(C)(O)c1cn(-c2ccc(-c3cc(F)c(CO)c(S(C)(=O)=O)c3)cc2)c(C(C)(C)c2cccc(F)c2Cl)n1 — Vd (male cynomolgus monkey, plasma; intravenous, 1 mg/kg, single dose): 3.2 L/kg
Cn1cc(-c2ccc(S(=O)(=O)[C@@H]3C[C@@H](C(=O)NC4(C#N)CC4)N(C(=O)C4(C(F)(F)F)CC4)C3)c(C(F)(F)F)c2)cn1 — Cmax (human, plasma; oral, 600 mg, single dose, fasted, healthy volunteers): 1300 ng/mL
CC(C)(O)c1cn(-c2ccc(-c3cc(F)c(CO)c(S(C)(=O)=O)c3)cc2F)c(C(C)(C)c2c(Cl)cccc2Cl)n1 — bioavailability (male cynomolgus monkey, plasma; oral, 3 mg/kg, single dose): 42%
CN1CCC(c2ccccc2CC(C)(C)Nc2nc(N3CCOCC3)nc(-n3c(C(F)F)nc4ccccc43)n2)CC1 — Vd (cynomolgus monkey, plasma; intravenous, 2 mg/kg, single dose): 8 L/kg
COc1cc(C(=O)NC2CCN(C)CC2)c(F)cc1Nc1ncc(C(F)(F)F)c(Oc2cccc3c2C(=O)N(C)C3)n1 — Cmax (human, plasma; oral, 300 mg, single dose, patients): 4.54 µM
CC(C)(O)c1cn(-c2ccc(-c3cccc(S(C)(=O)=O)c3)cc2)c(C(C)(C)c2ccccc2Cl)n1 — bioavailability (male cynomolgus monkey, plasma; oral, 3 mg/kg, single dose): 73%
Cc1nc2ccc(F)cc2n1-c1nc(N)c(F)c(Nc2ccc(C(F)(F)F)cc2)n1 — bioavailability (cynomolgus monkey, plasma; oral, 2 mg/kg): 66%
CO[C@H]1CC[C@H](N2C(=O)CNc3ncc(-c4ccc(C(C)(C)O)nc4)nc32)CC1 — Cmax (human, plasma; oral, 30 mg, multiple doses, patients): 293 ng/mL
CCc1nc2c(C)cc(N3CCN(CC(=O)N4CC(O)C4)CC3)cn2c1N(C)c1nc(-c2ccc(F)cc2)c(C#N)s1 — Cmax (human, plasma; intravenous, 0.1 mg, single dose, fasted, healthy volunteers): 9.37 ng/mL
C=CC(=O)N1CC2CC(n3nc(-c4ccc(C(=O)Nc5ccccn5)cc4)c4c(N)ncnc43)CC2C1 (centres unmarked) — Tmax (SCID mouse, plasma; oral, 1 mg/kg): 15 min
CC(C)(C)c1ccc(O)c(CN(Cc2cc(C(C)(C)C)ccc2O)C2CCC(NC(N)=O)CC2)c1 (centres unmarked) — Tmax (male C57BL/6 mouse, brain; intraperitoneal, 25 mg/kg, single dose): 30 min
